According to ChEMBL document CHEMBL3112443, “Development of new LXR modulators that regulate LXR target genes and reduce lipogenesis in human cell models” (Eur J Med Chem, 2014):
Activity calls are given as the source filed them. The rule behind the calls is not given here.

Tests used:
[1] = target: T1, Liver X receptor (Homo sapiens) (UniProt Q13133+P55055); experiment: Modulation of LXR in human myotubes assessed as increase of D-[14C(U)]deoxy-D-glucose uptake after 4 days by scintillation counting; assay type: protein assay
Procedure, shortened: (§1)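 Primary myotubes, 7 days differentiated, treated 4 days with compounds in 0.1% DMSO. Then given D-[14C(U)]deoxy-D-glucose (100 mM as printed) for 4 h. Washed twice with ice-cold PBS, lysed in 0.1 M NaOH and counted by liquid scintillation. Uptake normalized to protein; mean ± SEM of separate experiments, at least 3 parallels each.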

[2] = target: T1, Liver X receptor (Homo sapiens); experiment: Modulation of LXR in human HepG2 cells assessed as decrease of T0901317-induced SCD1 mRNA expression at 10 uM after 4 days by qPCR analysis; assay type: cell-based
[3] = target: T1, Liver X receptor (Homo sapiens); experiment: Modulation of LXR in human myotubes assessed as decrease of T0901317-induced FAS mRNA expression at 10 uM after 4 days by qPCR analysis
Procedure, shortened: (§2)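 Cells given 1 mM T0901317 (so in the source) together with […] test compound; DMSO 0.1% vehicle. Myotubes treated 4 days, HepG2 24 h. Total RNA reverse-transcribed with hexamer primers, then SYBR Green qPCR. Expression normalized to 36B4 and given as fold change vs DMSO control, mean ± SEM, n = 3–11 separate experiments, at least 3 parallels each.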

[4] = target: T1, Liver X receptor (Homo sapiens); experiment: Modulation of LXR in human HepG2 cells assessed as decrease of T0901317-induced FAS mRNA expression at 10 uM after 4 days by qPCR analysis; assay type: cell-based
[5] = target: T1, Liver X receptor (Homo sapiens); experiment: Modulation of LXR in human myotubes assessed as increase of D-[14C(U)]deoxy-D-glucose uptake at 1 uM after 4 days by scintillation counting; assay type: protein assay; procedure, shortened: as §1
[6] = target: T1, Liver X receptor (Homo sapiens); experiment: Modulation of LXR in human myotubes assessed as decrease of T0901317-induced ABCA1 mRNA expression at 10 uM after 4 days by qPCR analysis; procedure, shortened: as §2
[7] = target: T1, Liver X receptor (Homo sapiens); experiment: Modulation of LXR in human HepG2 cells assessed as decrease of T0901317-induced ABCA1 mRNA expression at 10 uM after 4 days by qPCR analysis; assay type: cell-based
[8] = target: T1, Liver X receptor (Homo sapiens); experiment: Modulation of LXR in human myotubes assessed as increase of T0901317-induced lipogenesis using [1-14C]acetate at 1 uM after 4 days by scintillation counting; assay type: protein assay
Procedure, shortened: (§3)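 Primary myotubes from satellite cells of 6 healthy donors, used after 7 days of differentiation. Treated 4 days with compounds ± T0901317 in 0.1% DMSO, then labelled 24 h with [1-14C]acetate (100 mM as printed). Lysed in NaOH; total lipids isolated by hydrophobic filtration and scintillation-counted. Normalized to protein; fold vs control, mean ± SEM, n = 3–6; dose–response n = 6.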

[9] = target: T1, Liver X receptor (Homo sapiens); experiment: Modulation of LXR in human myotubes assessed as decrease of T0901317-induced SCD1 mRNA expression at 10 uM after 4 days by qPCR analysis; procedure, shortened: as §2
[10] = target: T1, Liver X receptor (Homo sapiens); experiment: Modulation of LXR in human myotubes assessed as increase of D-[14C(U)]deoxy-D-glucose uptake at 1 to 50 uM after 4 days by scintillation counting; assay type: protein assay; procedure, shortened: as §1
[11] = target: T1, Liver X receptor (Homo sapiens); experiment: Modulation of LXR in human HepG2 cells assessed as reduction of lipogenesis using [1-14C]acetate at 1 uM after 24 h by scintillation counting
[12] = target: T1, Liver X receptor (Homo sapiens); experiment: Modulation of LXR in human myotubes assessed as reduction of lipogenesis using [1-14C]acetate after 4 days by scintillation counting; assay type: protein assay; procedure, shortened: as §3
[13] = target: T1, Liver X receptor (Homo sapiens); experiment: Modulation of LXR in human myotubes assessed as increase of ABCA1 mRNA expression at 10 uM after 4 days by qPCR analysis
Procedure, shortened: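 Primary human myotubes (satellite cells from abdominal muscle of 6 healthy donors, differentiated 7 days at 5.5 mM glucose, 25 pM insulin) treated with compound or 0.1% DMSO for 4 days. Total RNA reverse-transcribed with hexamer primers; SYBR Green qPCR. ABCA1 normalised to 36B4 and reported as fold change versus DMSO, mean ± SEM, n = 3–11.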

[14] = target: T1, Liver X receptor (Homo sapiens); experiment: Modulation of LXR in human myotubes assessed as increase of ABCA1 mRNA expression at 10 uM after 4 days by qPCR analysis
[15] = target: T1, Liver X receptor (Homo sapiens); experiment: Modulation of LXR in human HepG2 cells assessed as reduction of T0901317-induced lipogenesis using [1-14C]acetate at 1 uM after 24 h by scintillation counting
[16] = target: T1, Liver X receptor (Homo sapiens); experiment: Modulation of LXR in human myotubes assessed as reduction of T0901317-induced lipogenesis using [1-14C]acetate at 10 uM after 4 days by scintillation counting
[17] = target: T1, Liver X receptor (Homo sapiens); experiment: Modulation of LXR in human myotubes assessed as increase of D-[14C(U)]deoxy-D-glucose uptake at 50 uM after 4 days by scintillation counting; assay type: protein assay; procedure, shortened: as §1
[18] = target: T1, Liver X receptor (Homo sapiens); experiment: Modulation of LXR in human HepG2 cells assessed as reduction of T0901317-induced lipogenesis using [1-14C]acetate at 1 uM after 4 days by scintillation counting; assay type: cell-based

Activity [1] | Activity [2] | Activity [3] | Activity [4] | Activity [5] | Activity [6] | Activity [7] | Activity [8] | Activity [9] | Activity [10] | Activity [11] | Activity [12] | Activity [17] | Activity [18] | SMILES | Activity [13] | Activity [14] | Activity [15] | Activity [16]
Dose-dependent effect | inactive | inactive | inactive | Active | Active | Active | Active | inactive |  |  |  |  |  | CC(C)CC[C@H](O)[C@@H](C)COCc1ccc(S(=O)(=O)N(C)C2CCCCC2)cc1 |  |  |  | 
Dose-dependent effect | Active |  |  | Active |  |  | Active | Active |  | Active | Dose-dependent effect |  |  | CC(C)CC[C@H](O)[C@@H](C)COCc1ccc(S(=O)(=O)N(COCC[Si](C)(C)C)COCC[Si](C)(C)C)cc1 |  |  |  | 
Dose-dependent effect | Active | Active | Active |  |  |  | Active | Active |  |  |  | Active | Active | COc1ccc2cc(COC[C@H](C)[C@@H](O)CCC(C)C)ccc2c1 |  |  |  | 

Continued, compound first:

SMILES | Activity [1] | Activity [2] | Activity [3] | Activity [4] | Activity [5] | Activity [6] | Activity [7] | Activity [8] | Activity [9] | Activity [10] | Activity [11] | Activity [12] | Activity [17] | Activity [18] | Activity [13] | Activity [14] | Activity [15] | Activity [16]
CCCCCCN(CCCCCC)S(=O)(=O)c1ccc(COC[C@H](C)[C@@H](O)CCC(C)C)cc1 |  | inactive | inactive | inactive |  | inactive | inactive | Active | inactive | inactive |  |  |  |  |  |  |  | 
CC(C)CC[C@H](O)[C@@H](C)[C@H]1CC[C@H]2[C@@H]3CC=C4C[C@@H](O)CC[C@]4(C)[C@H]3CC[C@]12C |  |  |  |  |  | inactive | inactive |  |  |  |  |  |  |  | Active | Active | Active | Active
